Converted amounts (≈) assume the structure as drawn.
Columns and labels:
Format in all cases: functional
[1] = tested on: Candida albicans; assay: Antifungal activity against Candida albicans after 48 hrs by M27-A3 CLSI method
Method in brief: (§1)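 Broth microdilution in RPMI 1640, two-fold serial dilutions, final test range 0.125–64 µg mL-1 (fluconazole reference 0.0078–128 µg mL-1). Inoculum 1.0×10^3–1.5×10^3 cells mL-1 from yeasts grown 24 h at 35 °C on Sabouraud dextrose agar. Incubation 35 °C, read at 48 h. MIC = lowest concentration giving >50% turbidity decrease versus growth control. Run three times in triplicate. C. parapsilosis ATCC22019 served as QC.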

[2] = tested on: Candida albicans; assay: Antifungal activity against Candida albicans ATCC 24433 after 48 hrs by M27-A3 CLSI method; conditions: Candida albicans, ATCC 24433, 48 h; read-out: MIC; method in brief: as §1
[3] = tested on: Candida albicans; assay: Antifungal activity against Candida albicans ATCC 3153 after 48 hrs by M27-A3 CLSI method; conditions: ATCC 3153, 48 h; method in brief: as §1
[4] = tested on: Candida albicans; assay: Antifungal activity against Candida albicans ATCC 10231 after 48 hrs by M27-A3 CLSI method; conditions: ATCC 10231, 48 h; method in brief: as §1
[5] = tested on: Candida albicans; assay: Antifungal activity against Candida albicans ATCC 76615 after 48 hrs by M27-A3 CLSI method; conditions: ATCC 76615, 48 h; method in brief: as §1
[6] = tested on: Candida; assay: Antifungal activity against Candida sp. after 48 hrs by M27-A3 CLSI method; method in brief: as §1
[7] = tested on: Candida parapsilosis; assay: Antifungal activity against Candida parapsilosis ATCC 22019 after 48 hrs by M27-A3 CLSI method; conditions: Lodderomyces parapsilosis, ATCC 22019, 48 h; method in brief: as §1
[8] = tested on: Candida parapsilosis; assay: Antifungal activity against Candida parapsilosis DSM 11224 after 48 hrs by M27-A3 CLSI method; conditions: Lodderomyces parapsilosis, DSM 11224, 48 h; read-out: MIC; method in brief: as §1
[9] = tested on: Candida tropicalis; assay: Antifungal activity against Candida tropicalis PMC 0910 after 48 hrs by M27-A3 CLSI method; conditions: PMC 0910, 48 h; method in brief: as §1
[10] = tested on: Candida tropicalis; assay: Antifungal activity against Candida tropicalis DSM 11953 after 48 hrs by M27-A3 CLSI method; conditions: DSM 11953, 48 h; method in brief: as §1
[11] = tested on: Pichia kudriavzevii; assay: Antifungal activity against Candida krusei DSM 6128 after 48 hrs by M27-A3 CLSI method; conditions: DSM 6128, 48 h; method in brief: as §1
[12] = tested on: Nakaseomyces glabratus; assay: Antifungal activity against Candida glabrata PMC 0805 after 48 hrs by M27-A3 CLSI method; conditions: PMC 0805, 48 h; method in brief: as §1
[13] = tested on: Pichia kudriavzevii; assay: Antifungal activity against Candida krusei PMC 0613 after 48 hrs by M27-A3 CLSI method; conditions: Pichia kudriavzevii, PMC 0613, 48 h; read-out: MIC; method in brief: as §1

Row | Structure (SMILES) | MIC [1] [µg/mL] | MIC50 [1] [µg/mL] | MIC90 [1] [µg/mL] | MIC [2] [µg/mL] | MIC [3] [µg/mL] | MIC [4] [µg/mL] | MIC [5] [µg/mL] | MIC [6] [µg/mL] | MIC50 [6] [µg/mL] | MIC90 [6] [µg/mL] | MIC [7] [µg/mL] | MIC [8] [µg/mL] | MIC [9] [µg/mL] | MIC [10] [µg/mL] | MIC [11] [µg/mL] | MIC [12] [µg/mL] | MIC [13] [µg/mL]
1 | CC(C)c1ccc(NC(=O)OC(Cn2ccnc2)c2ccc(F)cc2)cc1 (racemic) | 39.6 (≈ 108 µM) | 16 (≈ 43.5 µM) | 64 (≈ 174 µM) | 1 (≈ 2.72 µM) | 16 (≈ 43.5 µM) | 2 (≈ 5.44 µM) | ≥ 64 | 68.4 (≈ 186 µM) | 4 (≈ 10.9 µM) | 128 (≈ 348 µM) | > 64 | 16 (≈ 43.5 µM) | 4 (≈ 10.9 µM) | > 64 | 16 (≈ 43.5 µM) | > 64 | 64 (≈ 174 µM)
2 | OC(Cn1ccnc1)c1ccc(Cl)cc1 (racemic) | 112 (≈ 503 µM) | 128 (≈ 575 µM) | 128 (≈ 575 µM) | > 64 | > 32 | > 64 | > 64 | 108 (≈ 485 µM) | 128 (≈ 575 µM) | 128 (≈ 575 µM) | > 64 | 64 (≈ 287 µM) | > 64 | > 64 | > 64 | > 64 | 16 (≈ 71.9 µM)
3 | O=C(COc1ccccc1)OC(Cn1ccnc1)c1ccc(Cl)cc1 (racemic) | 67.7 (≈ 190 µM) | 64 (≈ 179 µM) | 128 (≈ 359 µM) | 2 (≈ 5.61 µM) | 16 (≈ 44.8 µM) | 4 (≈ 11.2 µM) | > 64 | 51.3 (≈ 144 µM) | 16 (≈ 44.8 µM) | 128 (≈ 359 µM) | 32 (≈ 89.7 µM) | 8 (≈ 22.4 µM) | 4 (≈ 11.2 µM) | > 64 | > 64 | 16 (≈ 44.8 µM) | 16 (≈ 44.8 µM)
4 | O=C(OC(Cn1ccnc1)c1ccc(F)cc1)c1cccc(C(F)(F)F)c1 (racemic; 3b) | 27.7 (≈ 73.2 µM) | 8 (≈ 21.1 µM) | 16 (≈ 42.3 µM) | 16 (≈ 42.3 µM) | 2 (≈ 5.29 µM) | 8 (≈ 21.1 µM) | > 64 | 52.9 (≈ 140 µM) | 8 (≈ 21.1 µM) | 128 (≈ 338 µM) | > 8 | 4 (≈ 10.6 µM) | > 64 | 4 (≈ 10.6 µM) | > 64 | > 64 | 8 (≈ 21.1 µM)
5 | Cl.O=C(OC(Cn1ccnc1)c1ccc(Cl)cc1)c1cccc(C(F)(F)F)c1 (racemic) | 46.3 | 8 | 16 | 8 | 8 | 4 | > 64 | 43.8 | 32 | 128 | > 64 | 8 | 0.5 | 32 | 32 | 32 | 32
6 | O=C(OC(Cn1ccnc1)c1ccccc1)c1cccc(C(F)(F)F)c1 (racemic) | 91.4 (≈ 254 µM) | 64 (≈ 178 µM) | 128 (≈ 355 µM) | ≥ 64 | ≥ 64 | 32 (≈ 88.8 µM) | ≥ 64 | 85 (≈ 236 µM) | 64 (≈ 178 µM) | 128 (≈ 355 µM) | 64 (≈ 178 µM) | 8 (≈ 22.2 µM) | 32 (≈ 88.8 µM) | > 64 | > 64 | > 64 | 64 (≈ 178 µM)
7 | CC(C)c1ccc(NC(=O)OC(Cn2ccnc2)c2ccccc2)cc1 (racemic) | 77.7 (≈ 222 µM) | 64 (≈ 183 µM) | 128 (≈ 366 µM) | 32 (≈ 91.6 µM) | ≥ 64 | 64 (≈ 183 µM) | ≥ 64 | 107 (≈ 305 µM) | 128 (≈ 366 µM) | 128 (≈ 366 µM) | 64 (≈ 183 µM) | > 64 | 64 (≈ 183 µM) | > 64 | > 64 | > 64 | 64 (≈ 183 µM)
8 | CC(C)c1ccc(NC(=O)OC(Cn2ccnc2)c2ccc(Cl)cc2)cc1 (racemic) | 60 (≈ 156 µM) | 64 (≈ 167 µM) | 128 (≈ 333 µM) | 16 (≈ 41.7 µM) | 16 (≈ 41.7 µM) | 4 (≈ 10.4 µM) | > 64 | 115 (≈ 299 µM) | 128 (≈ 333 µM) | 128 (≈ 333 µM) | > 64 | > 64 | > 64 | > 64 | > 64 | > 64 | > 64
9 | O=C(COc1ccccc1)OC(Cn1ccnc1)c1ccc(F)cc1 (racemic) | 76.6 (≈ 225 µM) | 64 (≈ 188 µM) | 128 (≈ 376 µM) | 16 (≈ 47 µM) | ≥ 64 | 8 (≈ 23.5 µM) | > 64 | 61.1 (≈ 180 µM) | 4 (≈ 11.8 µM) | 128 (≈ 376 µM) | > 64 | 4 (≈ 11.8 µM) | 1 (≈ 2.94 µM) | > 64 | > 64 | 16 (≈ 47 µM) | 16 (≈ 47 µM)
10 | Cl.O=C(OC(Cn1ccnc1)c1ccc(F)cc1)c1cccc(C(F)(F)F)c1 (racemic; 4b) | 34.3 | 8 | 64 | 8 | 8 | 8 | ≥ 64 | 22.6 | 16 | 32 | 32 | 8 | 1 | 32 | 64 | 32 | 16
11 | OC(Cn1ccnc1)c1ccc(F)cc1 (racemic) | 101 (≈ 491 µM) | 128 (≈ 621 µM) | 128 (≈ 621 µM) | > 64 | 32 (≈ 155 µM) | > 64 | > 64 | 104 (≈ 504 µM) | 128 (≈ 621 µM) | 128 (≈ 621 µM) | > 64 | > 64 | 16 (≈ 77.6 µM) | > 64 | > 64 | 16 (≈ 77.6 µM) | 64 (≈ 310 µM)
12 | O=C(OC(Cn1ccnc1)c1ccccc1)c1ccc(C(F)(F)F)cc1 (racemic) | 33.1 (≈ 91.9 µM) | 8 (≈ 22.2 µM) | 64 (≈ 178 µM) | 8 (≈ 22.2 µM) | 8 (≈ 22.2 µM) | 8 (≈ 22.2 µM) | ≥ 64 | 55.5 (≈ 154 µM) | 32 (≈ 88.8 µM) | 128 (≈ 355 µM) | 64 (≈ 178 µM) | 32 (≈ 88.8 µM) | 4 (≈ 11.1 µM) | 16 (≈ 44.4 µM) | > 64 | 8 (≈ 22.2 µM) | 64 (≈ 178 µM)
